The subject of data set [1] is Left cardiac atrium. The data set can be described thus: Negative inotropic activity in guinea pig left atrium assessed as decrease in developed tension at 5 x 10^-6 M relative to control. It is filed as ADME, tissue-based, Cavia porcellus. Also noted: scale not given: the % may be the effect or the level left. The note with it: 5 µM.
Data set [2] is described as follows: Selectivity ratio of EC50 for negative chronotropic activity in guinea pig spontaneously beating right atrium to EC50 for negative inotropic activity in guinea pig left atrium. The class given is ADME, tissue-based, Cavia porcellus.
Data set [3] deals with Right cardiac atrium. The data set is described as follows: Negative chronotropic activity in guinea pig spontaneously beating right atrium assessed as decrease in atrial rate at 5 x 10^-7 M relative to control. The note with it: 0.5 µM. The class given is ADME, tissue-based, Cavia porcellus. Also noted: scale not given: the % may be the effect or the level left.
Data set [4] relates to Right cardiac atrium. The data set can be described thus: Negative chronotropic activity in guinea pig spontaneously beating right atrium assessed as decrease in atrial rate. It is filed as tissue-based. To be noted: Cavia porcellus.
The target in data set [5] is T1, Voltage-gated L-type calcium channel (Homo sapiens, UniProt Q13936+Q13698+Q01668+O60840). The data set is described as follows: Inhibition of voltage-dependent L-type calcium channel in human SH-SY5Y cells assessed as protection against glutamate-induced excitotoxicity by measuring recovery of cell viability at 20 uM measured after 24 hrs by alamar blue-based fluorescence method relative to control. A general note: Alamar Blue is a resazurin reagent that responds to reducing activity.

Data set [6] addresses T1, Voltage-gated L-type calcium channel. The data set is described as follows: Inhibition of voltage-dependent L-type calcium channel in human SH-SY5Y cells assessed as protection against glutamate-induced excitotoxicity by measuring recovery of cell viability at 1 uM measured after 24 hrs by alamar blue-based fluorescence method relative to control.
Data set [7] deals with T2, Voltage-gated L-type calcium channel (Rattus norvegicus, UniProt P22002+Q02485+P27732). The data set is described as follows: Inhibition of voltage-dependent L-type calcium channel in Wistar rat brain slices assessed as protection against oxygen glucose deprivation/reperfusion-induced injury by measuring recovery of edema formation at 20 uM administered at onset of reperfusion period measured after 90 mins relative to control. Also noted: scale not given: the % may be the effect or the level left. To be noted: 1.5 h.

For data set [8], the system named is Left cardiac atrium. The data set can be described thus: Negative inotropic activity in guinea pig left atrium assessed as decrease in developed tension at 0.001 to 100 uM relative to control. The class given is ADME, tissue-based. To be noted: Cavia porcellus.
Data set [9] deals with T1, Voltage-gated L-type calcium channel. The data set is described as follows: Inhibition of voltage-dependent L-type calcium channel in human U373MG cells assessed as protection against oxygen glucose deprivation/reperfusion-induced injury by measuring recovery of cell viability at 1 uM administered at onset of reperfusion period measured after 16 hrs by alamar blue assay relative to control. The class given is cell-based. The essentials: (§1)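 U-373 MG astrocytoma cells seeded at 30000 cells/ml and grown 24 or 48 h (37 °C/5% CO2). OGD: 24 h at 37 °C in glucose-free DMEM pre-bubbled with 95% N2/5% CO2, in a sealed nitrogen-flushed chamber. Then 16 h reperfusion in normal medium; compounds added at reperfusion, diluted from DMSO stock (DMSO ≤0.1%). Viability by alamarBlue, 4 h at 37 °C, fluorescence ex 530–560/em 590 nm. Expressed as % recovery from injury, mean ± S.E. of ≥3 experiments in sixuplicate.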

The test system of data set [10] is Aorta. The data set is described as follows: Inhibition of calcium-induced contraction in K+-depolarized guinea pig aortic strips at 10^-7 M relative to control. It is filed as tissue-based. To be noted: Cavia porcellus.
The target of data set [11] is T1, Voltage-gated L-type calcium channel. The data set is described as follows: Inhibition of voltage-dependent L-type calcium channel in human U373MG cells assessed as protection against oxygen glucose deprivation/reperfusion-induced injury by measuring recovery of cell viability at 20 uM administered at onset of reperfusion period measured after 16 hrs by alamar blue assay relative to control. It is filed as cell-based. The gist of the method:
as §1

The target in data set [12] is T2, Voltage-gated L-type calcium channel. The data set is described as follows: Inhibition of voltage-dependent L-type calcium channel in Wistar rat brain slices assessed as protection against oxygen glucose deprivation/reperfusion-induced injury by measuring recovery of LDH release at 20 uM administered at onset of reperfusion period measured after 90 mins by spectrophotometric assay relative to control. The note with it: 1.5 h. Also noted: scale not given: the % may be the effect or the level left.

Data set [13] concerns Right cardiac atrium. The data set is described as follows: Negative inotropic activity in guinea pig right atrium assessed as decrease in developed tension at 5 x 10^-5 M relative to control. It is filed as ADME, tissue-based, Cavia porcellus. Also noted: scale not given: the % may be the effect or the level left. To be noted: 50 µM.
The test system of data set [14] is Left cardiac atrium (Cavia porcellus). The data set is described as follows: Negative inotropic activity in guinea pig left atrium assessed as decrease in developed tension.
For data set [15], the system named is Left cardiac atrium. The data set is described as follows: Negative inotropic activity in guinea pig left atrium assessed as decrease in developed tension at 10^-5 M relative to control. Also noted: scale not given: the % may be the effect or the level left. The note with it: 10 µM.
Data set [16] concerns Aorta. The data set can be described thus: Inhibition of calcium-induced contraction in K+-depolarized guinea pig aortic strips at 10^-5 M relative to control. It is filed as tissue-based. The note with it: Cavia porcellus.
Data set [17] relates to Right cardiac atrium. The data set is described as follows: Negative chronotropic activity in guinea pig spontaneously beating right atrium assessed as decrease in atrial rate at 10^-5 M relative to control. It is filed as ADME, tissue-based, Cavia porcellus. Also noted: scale not given: the % may be the effect or the level left. The note with it: 10 µM.
For data set [18], the system named is Right cardiac atrium. The data set can be described thus: Negative chronotropic activity in guinea pig spontaneously beating right atrium assessed as decrease in atrial rate at 10^-7 M relative to control. The class given is ADME, tissue-based, Cavia porcellus. Also noted: scale not given: the % may be the effect or the level left. To be noted: 0.1 µM.
In data set [19] the test system is Left cardiac atrium. The data set is described as follows: Negative inotropic activity in guinea pig left atrium assessed as decrease in developed tension at 5 x 10^-5 M relative to control. The class given is ADME, tissue-based, Cavia porcellus. Also noted: scale not given: the % may be the effect or the level left. To be noted: 50 µM.
In data set [20] the test system is Aorta. The data set is described as follows: Inhibition of calcium-induced contraction in K+-depolarized guinea pig aortic strips at 5 x 10^-6 M relative to control. It is filed as tissue-based. To be noted: Cavia porcellus.
Data set [21] deals with Right cardiac atrium. The data set can be described thus: Negative chronotropic activity in guinea pig spontaneously beating right atrium assessed as decrease in atrial rate at 5 x 10^-6 M relative to control. It is filed as ADME, tissue-based, Cavia porcellus. Also noted: scale not given: the % may be the effect or the level left. The note with it: 5 µM.
Data set [22] relates to Aorta. The data set can be described thus: Inhibition of calcium-induced contraction in K+-depolarized guinea pig aortic strips. The class given is ADME, tissue-based. The note with it: Cavia porcellus.
Data set [23] concerns Aorta. The data set can be described thus: Inhibition of calcium-induced contraction in K+-depolarized guinea pig aortic strips at 10^-4 M relative to control. To be noted: Cavia porcellus. It is filed as tissue-based.

As a reminder, the EC50 is the concentration giving half of the maximal effect. What is called inhibition is the drop in the measured response relative to a control, in per cent. `CCOC(=O)C1=C(C)NC(C)=C(C(=O)OCC)C1c1c(-c2ccc(F)cc2)nc2sccn12`: the Activity in the data set with Left cardiac atrium [1] was found to be 79%; in the data set with Right cardiac atrium [3], 91%; in [5] it was 59.3%; in data set [6], 42.6%; in data set [7], 89.4%; in data set [9] it was 36.6%. Further, the Activity in [11] was found to be 43.6%; in data set [12], 72.4%. For the same compound, the Ratio EC50 in [2] fell in the range of 25 to 56. The EC50 in the data set on Right cardiac atrium [4] worked out at 1650 nM; in the data set with Left cardiac atrium [8], 64 nM. In addition, the inhibition at 0.1 µM in the data set on Aorta [10] was 6%.
`CCOC(=O)C1=C(C)NC(C)=C(C(=O)OCC)C1c1c(-c2ccc(OC(F)(F)F)cc2)nc2sc(Br)cn12`: the Activity is 49.8% in [5]; 85% in the data set on Right cardiac atrium [13]; < 5% in data set [6]; 62% with Left cardiac atrium [15]; 14.2% in data set [9]; 23.8% in data set [11]. In the data set on Right cardiac atrium [17], the Activity stood at 35%. In addition, the values for the EC50 (in [14]; in the data set with Left cardiac atrium [8]) were 1000 nM and 93 nM, respectively. The inhibition at 10 µM in the data set on Aorta [16] was 5%.
In the case of `CCOC(=O)C1=C(C)NC(C)=C(C(=O)OCC)C1c1c(-c2ccc(Br)c([N+](=O)[O-])c2)nc2sccn12`, the EC50 in the data set with Right cardiac atrium [4] came out at 4.3 nM; with Left cardiac atrium [8] it was 1270 nM. Also, the Activity is listed as 59.2% in data set [5]; < 5% in data set [6]; 90% with Right cardiac atrium [18]; 53% with Left cardiac atrium [19]; < 5% in [7]; < 5% in data set [9]. The Activity was 32.4% in data set [11] and < 5% in data set [12]. Also, the inhibition at 5 µM in the data set with Aorta [20] is 41%.
What is called IC50 is the concentration needed to halve the response being measured. Regarding `CCOC(=O)C1=C(C)NC(C)=C(C(=O)OCC)C1c1c(-c2cc(F)c(F)cc2F)nc2sccn12`, in [2], the “Ratio EC50” value was < 10. The 50% effective concentration (EC50) is 1240 nM in the data set with Right cardiac atrium [4] and 160 nM in the data set with Left cardiac atrium [8]. In addition, the Activity in [5] was 54.7%; in data set [6], < 5%; in the data set on Right cardiac atrium [21], 93%; in [7] it was < 5%; with Left cardiac atrium [15], 78%; in data set [9] it was 7.4%. Moreover, the Activity is 30.6% in data set [11] and < 5% in [12]. Further, the IC50 in the data set with Aorta [22] is 5570 nM. Further, in the data set with Aorta [23], the inhibition at 100 µM came to 62%.
